In assay [1] the target is T1, Protein cereblon/Focal adhesion kinase 1 (Homo sapiens, UniProt Q05397+Q96SW2). The assay can be described thus: Protac activity at CRBN/FAK in human PA1 cells assessed as induction of FAK degradation at 10 nM incubated for 8 hrs by Western blot analysis relative to control. Type of assay: cell-based. Conditions: PA-1. In a few lines:
(§1)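 PA1 cells were treated at the indicated doses for 8 h, and FAK was quantified from immunoblots relative to untreated control. Data come from three independent experiments.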

Assay [2] has as its target T1, Protein cereblon/Focal adhesion kinase 1. The assay can be described thus: Protac activity at CRBN/FAK in human PA1 cells assessed as induction of FAK degradation at 1 nM incubated for 8 hrs by Western blot analysis relative to control. Type of assay: cell-based. Conditions: PA-1. In short, it runs like this:
as §1

The test system of the next assay is MDA-MB-436. The experiment in a line: Antiproliferative activity against human MDA-MB-436 cells assessed as effect on cell proliferation after 72 hrs by MTS assay. Type of assay: functional, cell-based.
In assay [3] the target is T2, Protein cereblon/Focal adhesion kinase 1 (Mus musculus) (UniProt P34152+Q8C7D2). The assay can be described thus: Protac activity at CRBN/FAK in mouse TM3 cells assessed as reduction in FAK autophosphorylation at tyr 397 residue at 100 nM after 1 hr by Western blot analysis relative to control. Type of assay: cell-based. Further details: scale not given: the % may be the effect or the level left. In short, it runs like this:
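In a time course, TM3 cells were exposed to 100 nM, and FAK and pFAK Tyr397 levels were followed by immunoblot at successive time points.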

Assay [4] deals with T1, Protein cereblon/Focal adhesion kinase 1. The assay can be described thus: Protac activity at CRBN/FAK in human PA1 cells assessed as FAK degradation at 1 to 100 nM after 8 hrs in presence of 10 uM pomalidomide. Type of assay: cell-based. Conditions: PA-1, dose nM 1-100, time 8.0 hrs. In a few lines: (§2)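 For ligand competition, PA1 cells were treated for 8 h with the degrader (1, 10 or 100 nM) alone, or with excess CRBN ligand pomalidomide (10 μM) or FAK ligand PF562271 (10 μM), alone or combined. FAK was read by immunoblot.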

Assay [5] shares this target. The experiment in a line: Protac activity at CRBN/FAK in human PA1 cells assessed as reduction FAK degradation at 1 to 100 nM after 8 hrs in presence of 5 uM MG132. Type of assay: cell-based. The following applies: PA-1, dose nM 1-100, time 8.0 hrs. In short, it runs like this:
(§3)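 To test proteasome dependence, PA1 cells received the degrader (1, 10 or 100 nM) for 8 h, either alone or together with MG132 (5 μM) or carfilzomib (5 μM). Each inhibitor was also given alone. FAK was assessed by immunoblot.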

Assay [6] shares this target. The assay can be described thus: Protac activity at CRBN/FAK in human PA1 cells assessed as FAK degradation at 1 to 100 nM after 8 hrs in presence of 10 uM PF562271. Type of assay: cell-based. Conditions: PA-1, dose nM 1-100, time 8.0 hrs. In a few lines: as §2
Assay [7] has the same target. The assay can be described thus: Protac activity at CRBN/FAK in human Ramos cells assessed as induction of FAK degradation after 8 hrs by Western blot analysis. Type of assay: cell-based. In a few lines: (§4)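 Each cell line was exposed to graded concentrations for 8 h, and FAK protein was detected by immunoblot. DC50 is the concentration giving half-maximal FAK degradation.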

Another assay relates to PA-1. The experiment in a line: Antiproliferative activity against human PA1 cells assessed as effect on cell proliferation after 72 hrs by MTS assay. Type of assay: functional, cell-based.
Assay [8] addresses T1, Protein cereblon/Focal adhesion kinase 1. The assay can be described thus: Protac activity at CRBN/FAK in human PA1 cells assessed as induction of FAK degradation after 8 hrs by Western blot analysis. Type of assay: cell-based. Conditions: pa-1. In short, it runs like this: as §4
The target of assay [9] is Protein cereblon/Focal adhesion kinase 1 (Mus musculus, UniProt P34152+Q8C7D2). The experiment in a line: Protac activity at CRBN/FAK in mouse TM3 cells assessed as induction of FAK degradation after 8 hrs by Western blot analysis. Type of assay: cell-based. In a few lines: as §4
Assay [10] has as its target T2, Protein cereblon/Focal adhesion kinase 1 (Mus musculus). The experiment in a line: Protac activity at CRBN/FAK in mouse TM3 cells assessed as reduction in FAK autophosphorylation at tyr 397 residue at 1 to 3000 nM after 8 hrs by Western blot analysis. Type of assay: cell-based. The following applies: dose nM 1-3000, time 8.0 hrs. In a few lines: (§5)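 TM3 cells were treated at the indicated doses for 8 h, then immunoblotted for FAK phosphorylated at Tyr397.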

Assay [11] has as its target T1, Protein cereblon/Focal adhesion kinase 1. The experiment in a line: Protac activity at CRBN/FAK in human PA1 cells assessed as reduction FAK degradation at 1 to 100 nM after 8 hrs in presence of 5 uM carfilzomib. Type of assay: cell-based. Conditions: PA-1, dose nM 1-100, time 8.0 hrs. In short, it runs like this: as §3
The test system of a further assay is Ramos. The assay can be described thus: Antiproliferative activity against human Ramos cells assessed as effect on cell proliferation after 72 hrs by MTS assay. Type of assay: functional, cell-based.
Assay [12] deals with T1, Protein cereblon/Focal adhesion kinase 1. The assay can be described thus: Protac activity at CRBN/FAK in human MDA-MB-436 cells assessed as induction of FAK degradation after 8 hrs by Western blot analysis. Type of assay: cell-based. In a few lines: as §4
The target is the same in assay [13]. The experiment in a line: Protac activity at CRBN/FAK in human LNCAP cells assessed as induction of FAK degradation after 8 hrs by Western blot analysis. Type of assay: cell-based. In a few lines: as §4
The next assay concerns TM3. The assay can be described thus: Antiproliferative activity against mouse TM3 cells assessed as effect on cell proliferation after 72 hrs by MTS assay. Type of assay: functional, cell-based.
For a further assay, the system named is LNCaP. The assay can be described thus: Antiproliferative activity against human LNCAP cells assessed as effect on cell proliferation after 72 hrs by MTS assay. Type of assay: functional, cell-based.
Assay [14] addresses T2, Protein cereblon/Focal adhesion kinase 1 (Mus musculus). The experiment in a line: Protac activity at CRBN/FAK in mouse TM3 cells assessed as reduction in FAK autophosphorylation at tyr 397 residue at <1 nM after 8 hrs by Western blot analysis. The following applies: dose nM <1, time 8.0 hrs. Type of assay: cell-based. In short, it runs like this: as §5

The source of these data is ChEMBL document CHEMBL4725428 (ACS Med Chem Lett, 2020).

SMILES strings stand for the structures. Active and inactive are the calls of the source. The rule behind the calls is not given here.

With `CN(c1nccnc1CNc1nc(Nc2ccc(C(=O)NCc3cn(CCOCCOCCNc4cccc5c4C(=O)N(C4CCC(=O)NC4=O)C5=O)nn3)cc2)ncc1C(F)(F)F)S(C)(=O)=O` (stereo not given), the Activity in [1] was 60%; in [2], 32%.

As for `CN(c1ncccc1CNc1nc(Nc2ccc(NC(=O)c3cn(CCCCCOCC#Cc4cccc5c4C(=O)N(C4CCC(=O)NC4=O)C5=O)nn3)cc2)ncc1C(F)(F)F)S(C)(=O)=O` (stereo not given), the values for the Activity in [1] and in assay [2] were 90% and 62%, respectively.

For the compound `CN(c1ncccc1CNc1ncc(C(F)(F)F)c(Nc2ccc(NC(=O)c3cn(CCOCCOCCOCCNc4cccc5c4C(=O)N(C4CCC(=O)NC4=O)C5=O)nn3)cc2)n1)S(C)(=O)=O` (stereo not given), the Activity in assay [1] and in [2] was 0% each time.

As for `CN(c1ncccc1CNc1nc(Nc2ccc(C(=O)NCc3cn(CCOCCOCCNc4cccc5c4C(=O)N(C4CCC(=O)NC4=O)C5=O)nn3)cc2)ncc1C(F)(F)F)S(C)(=O)=O` (stereo not given), the Activity in assay [1] is 65%; in assay [2], 40%.

As for `CN(c1ncccc1CNc1nc(Nc2ccc(NC(=O)c3cn(CCOCCOCC#Cc4cccc5c4C(=O)N(C4CCC(=O)NC4=O)C5=O)nn3)cc2)ncc1C(F)(F)F)S(C)(=O)=O` (stereo not given), the values for the Activity in assay [1] and in assay [2] were 90% and 62%, respectively.

For `CN(c1nccnc1CNc1nc(Nc2ccc(C(=O)NCc3cn(CCOCCNc4cccc5c4C(=O)N(C4CCC(=O)NC4=O)C5=O)nn3)cc2)ncc1C(F)(F)F)S(C)(=O)=O` (stereo not given), the Activity in assay [1] stood at 71%; in [2] it was 37%.

In the case of `CN(c1ncccc1CNc1nc(Nc2ccc(NC(=O)c3cn(CCCCCOCCCc4cccc5c4C(=O)N(C4CCC(=O)NC4=O)C5=O)nn3)cc2)ncc1C(F)(F)F)S(C)(=O)=O` (stereo not given), the Activity in [1] came out at 95%; in assay [2], 85%.

Consider `CN(c1ncccc1CNc1nc(Nc2ccc(NC(=O)c3cn(CCOCCOCCNc4cccc5c4C(=O)N(C4CCC(=O)NC4=O)C5=O)nn3)cc2)ncc1C(F)(F)F)S(C)(=O)=O` (stereo not given), for which the result (in the assay on MDA-MB-436; in assay [4]; in assay [5]; in [6]; in the assay on PA-1; in [11]) was inactive. Also, the outcome in the assay on Ramos, in the assay on TM3 and in the assay with LNCaP was inactive. In addition, the Activity in assay [3] is greater than 50%; in [1], 99%; in assay [2] it was 90%. In addition, the DC50 in assay [7] turned out to be 0.04 nM; in assay [8], 0.08 nM; in [9] it was 0.31 nM; in assay [12], 0.33 nM; in assay [13] it was 0.37 nM. The result in assay [10] and in assay [14] was Active.

Turning to `CN(c1ncccc1CNc1nc(Nc2ccc(NC(=O)c3cn(CCOCCOCCOCCOCCNc4cccc5c4C(=O)N(C4CCC(=O)NC4=O)C5=O)nn3)cc2)ncc1C(F)(F)F)S(C)(=O)=O` (stereo not given), the values for the Activity in [1] and in [2] were 82% and 30%, respectively.

Turning to `CN(c1ncccc1CNc1nc(Nc2ccc(C(=O)NCc3cn(CCOCCOCCOCCNc4cccc5c4C(=O)N(C4CCC(=O)NC4=O)C5=O)nn3)cc2)ncc1C(F)(F)F)S(C)(=O)=O` (stereo not given), the results for the Activity in [1] and in assay [2] were 30% and 10%, respectively.

`CN(c1nccnc1CNc1nc(Nc2ccc(C(=O)NCc3cn(CCOCCOCCOCCNc4cccc5c4C(=O)N(C4CCC(=O)NC4=O)C5=O)nn3)cc2)ncc1C(F)(F)F)S(C)(=O)=O` (stereo not given): the Activity worked out at 22% in [1] and 5% in assay [2].

Turning to `CN(c1nccnc1CNc1nc(Nc2ccc(NC(=O)c3cn(CCOCCOCCNc4cccc5c4C(=O)N(C4CCC(=O)NC4=O)C5=O)nn3)cc2)ncc1C(F)(F)F)S(C)(=O)=O` (stereo not given), the Activity came to 96% in assay [1] and 71% in assay [2].

Turning to `CN(c1ncccc1CNc1nc(Nc2ccc(NC(=O)c3cn(CCCCCCCC#Cc4cccc5c4C(=O)N(C4CCC(=O)NC4=O)C5=O)nn3)cc2)ncc1C(F)(F)F)S(C)(=O)=O` (stereo not given), the Activity in assay [1] came out at 90%; in assay [2], 62%.

Consider `CN(c1ncccc1CNc1nc(Nc2ccc(C(=O)NCc3cn(CCOCCNc4cccc5c4C(=O)N(C4CCC(=O)NC4=O)C5=O)nn3)cc2)ncc1C(F)(F)F)S(C)(=O)=O` (stereo not given), for which the values for the Activity in assay [1] and in [2] were 81% and 55%, respectively.

Take `CCN1C(=O)CCC(N2C(=O)c3cccc(NCCOCCOCCn4cc(C(=O)Nc5ccc(Nc6ncc(C(F)(F)F)c(NCc7cccnc7N(C)S(C)(=O)=O)n6)cc5)nn4)c3C2=O)C1=O` (stereo not given): the Activity in assay [1] and in assay [2] was 0% in each case.

Turning to `CN(c1ncccc1CNc1nc(Nc2ccc(NC(=O)c3cn(CCCCCCCCNc4cccc5c4C(=O)N(C4CCC(=O)NC4=O)C5=O)nn3)cc2)ncc1C(F)(F)F)S(C)(=O)=O` (stereo not given), the Activity in assay [1] is 93%; in [2], 67%.

On to `CN(c1ncccc1CNc1nc(Nc2ccc(NC(=O)c3cn(CCOCCOCCCc4cccc5c4C(=O)N(C4CCC(=O)NC4=O)C5=O)nn3)cc2)ncc1C(F)(F)F)S(C)(=O)=O` (stereo not given), for which the Activity in assay [1] came to 90%; in assay [2], 62%.

As to `CN(c1ncccc1CNc1ncc(C(F)(F)F)c(Nc2ccc(NC(=O)c3cn(CCOCCOCCNc4cccc5c4C(=O)N(C4CCC(=O)NC4=O)C5=O)nn3)cc2)n1)S(C)(=O)=O` (stereo not given), the Activity in assay [1] amounted to 2%; in assay [2], 0%.

For `CN(c1ncccc1CNc1nc(Nc2ccc(NC(=O)c3cn(CCOCCOCCOCCNc4cccc5c4C(=O)N(C4CCC(=O)NC4=O)C5=O)nn3)cc2)ncc1C(F)(F)F)S(C)(=O)=O` (stereo not given), the Activity in assay [1] was found to be 94%; in [2] it was 46%.

As for `CN(c1ncccc1CNc1nc(Nc2ccc(NC(=O)c3cn(CCCCCCCCCc4cccc5c4C(=O)N(C4CCC(=O)NC4=O)C5=O)nn3)cc2)ncc1C(F)(F)F)S(C)(=O)=O` (stereo not given), the figures for the Activity in [1] and in assay [2] were 85% and 40%, respectively.

As to `CN(c1nccnc1CNc1nc(Nc2ccc(NC(=O)c3cn(CCOCCNc4cccc5c4C(=O)N(C4CCC(=O)NC4=O)C5=O)nn3)cc2)ncc1C(F)(F)F)S(C)(=O)=O` (stereo not given), the Activity in assay [1] was 90%; in assay [2] it was 32%.

For the compound `CN(c1ncccc1CNc1nc(Nc2ccc(NC(=O)c3cn(CCOCCNc4cccc5c4C(=O)N(C4CCC(=O)NC4=O)C5=O)nn3)cc2)ncc1C(F)(F)F)S(C)(=O)=O` (stereo not given), the Activity was determined as 92% in assay [1] and 40% in assay [2].

Take `CN(c1nccnc1CNc1nc(Nc2ccc(NC(=O)c3cn(CCOCCOCCOCCNc4cccc5c4C(=O)N(C4CCC(=O)NC4=O)C5=O)nn3)cc2)ncc1C(F)(F)F)S(C)(=O)=O` (stereo not given): the Activity in assay [1] worked out at 92%; in [2], 35%.

Turning to `CN(c1ncccc1CNc1ncc(C(F)(F)F)c(Nc2ccc(NC(=O)c3cn(CCOCCNc4cccc5c4C(=O)N(C4CCC(=O)NC4=O)C5=O)nn3)cc2)n1)S(C)(=O)=O` (stereo not given), the Activity in assay [1] and in assay [2] was 0% throughout.
